Compound activity as filed in PubChem.
A selection: hits, their analogues and other compounds. The true share with any hit is near 1.6%.
NR2E3 ag-1: agonists of human NR2E3 nuclear receptor; hit rate 0.35% among 360,000; inhibition of corepressor binding, % at 3.98 µM; AID 602229; CHO-S Gal4-NCOR/VP16-NR2E3 two-hybrid, luciferase;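 active = inhibition above the mean of all tested compounds plus 3 SD, cut at about 70% in these data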;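 also: 0% = DMSO with NR2E3 transfected cells and 100% = cells lacking NR2E3 construct; higher means lower luciferase signal from less NR2E3 corepressor binding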
Target sequence (Q9Y5X4 whole entry, looked up, the tested form may be a part): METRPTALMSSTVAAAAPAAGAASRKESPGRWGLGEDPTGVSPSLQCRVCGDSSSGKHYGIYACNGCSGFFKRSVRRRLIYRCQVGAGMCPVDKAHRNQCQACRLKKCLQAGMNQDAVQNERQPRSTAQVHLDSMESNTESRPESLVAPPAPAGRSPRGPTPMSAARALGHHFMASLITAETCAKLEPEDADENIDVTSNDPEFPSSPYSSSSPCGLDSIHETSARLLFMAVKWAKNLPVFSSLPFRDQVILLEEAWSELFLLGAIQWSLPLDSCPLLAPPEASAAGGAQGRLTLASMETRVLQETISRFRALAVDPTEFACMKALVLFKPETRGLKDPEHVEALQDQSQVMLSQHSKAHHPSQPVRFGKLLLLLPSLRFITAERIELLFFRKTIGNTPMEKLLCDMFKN
NR1D1 modulator: Rev-erb alpha (human) modulation; P20393; Rev-erbα–FITC-DNA binding, fluorescence polarization, 90 min; activity, % at 10 µM; hit rate 0.79% among 370,000; AID 1259318;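 active = activity above about 14%, limit read from the data; passing the limit was not always enough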;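 also: 0% = DMSO wells with 35 nM protein and 100% = DMSO wells with 750 nM protein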
VLA-4 inh: inhibition in a human VLA-4 binding assay; P13612; VLA-4 expressing cells, ligand binding flow cytometry; inhibition, % (about 7 µM as worked out from the volumes in the protocol); hit rate 0.2% among 330,000; in the data active = inhibition above about 50%
PG9 binder: PG9 antibody binding by small molecule | hit rate 0.43% among 360,000 | inhibition, % at 6.7 µM | TR-FRET gp120-PG9 antibody binding; in the data active = inhibition above about 8.5%
NR2E3 ag-2: agonists of human nuclear receptor NR2E3. hit rate 0.12% among 320,000. inhibition of corepressor binding, % at 4.78 µM. Q9Y5X4. GST-NR2E3/biotin-RetCOR TR-FRET, 1536-well;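 active = percent inhibition above the cutoff of mean plus 3 SD of all tested compounds, set per screening campaign, cut at about 20% in these data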;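 also: 0% = DMSO wells and 100% = biotin wells as full block of FRET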
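Test system – NR2E3–RetCOR corepressor complex · Quantity – NR2E3 fusion 1.35 nM · Buffer or medium – Tris pH 7.5 · Incubation – Compound–protein incubation for 5 h at 4 °C · Technique – TR-FRET, Eu(K)-anti-GST donor, streptavidin-D2 acceptor, ex 340, em 617/671 nm · Evaluation – percent inhibition of 671/617 nm emission ratio versus biotin and DMSO controls · Plate – 1536-well format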
NR2E3 ag conf: NR2E3 agonism confirmed in two-hybrid assay; shares compounds with NR2E3 ag-1; CHO-S mammalian two-hybrid NR2E3-NCOR, luciferase luminescence; inhibition, % at 3.98 µM; hit rate 51% among 2,300; AID 624378;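 active = average inhibition above a cutoff equal to the mean inhibition of all tested compounds plus one SD, cut at about 70% in these data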;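 also: 0% = DMSO in NR2E3 cells and 100% = DMSO in cells lacking NR2E3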
GAL4-VP16 luc: counter-screen for NR2E3 agonists: GAL4-VP16 reporter inhibitors | shares compounds with NR2E3 ag-1 | CHO-S GAL4-VP16 luciferase reporter, luminescence | inhibition, % at 3.98 µM | hit rate 29% among 2,300 | AID 624379;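 active = mean inhibition above a cutoff equal to the average over all tested compounds plus one standard deviation, cut at about 70% in these data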;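 also: luciferase from a UAS reporter driven by GAL4-VP16 transactivation; 0% = DMSO with VP16-transfected cells and 100% = DMSO with cells lacking VP16; higher means less reporter light so more repression of VP16 activity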
Numbers without * were called inactive; / = not tested or not shown.

SMILES | NR2E3 ag-1 | NR1D1 modulator | VLA-4 inh | PG9 binder | NR2E3 ag-2 | NR2E3 ag conf | GAL4-VP16 luc
CCOC(=O)c1c(NC(=O)COC(=O)c2cnccn2)sc(C)c1C | 17 | -4 | 7 | 0 | / | / | /
CCc1ccccc1NC(=O)COC(=O)c1c(C)nsc1NC | 21 | -4 | -15 | 0 | 3 | / | /
C=C1C(=O)[C@@]23[C@H](O)C[C@@H]4C(C)(C)CC[C@H](O)[C@@]4(C)[C@@H]2CC[C@@H]1[C@H]3O | 66 | -4 | 10 | -1 | 6 | -13 | -92
COC(=O)c1cc(-c2cccs2)c(=O)n2c1CCC2 | / | 0 | / | / | / | / | /
C/C=C/C(=O)N1CCC(C(=O)NCC2COc3ccccc3O2)CC1 (centres undefined) | / | -9 | / | / | / | / | /
Cc1ccc(NC(=O)c2cc(-c3ccc4c(c3)OCO4)on2)cc1 | -29 | 11 | 9 | 0 | 1 | / | /
CN(C)CCSc1nc2cc(S(=O)(=O)N3CCCCC3)ccc2o1 | -24 | 2 | -5 | -2 | / | / | /
O=[N+]([O-])c1cc(CS(=O)(=O)Oc2ccc(Cl)cc2)c(O)c([N+](=O)[O-])c1 | -32 | 5 | -2 | -1 | 3 | / | /
Cc1nn(C)cc1C(C)NC(=O)c1cc(COc2cccc3cnccc23)on1 (centres undefined) | 69 | 0 | -19 | -3 | -1 | -8 | 32
Cc1ccc(C(=O)Nc2sc(C)c(-c3ccccc3)c2C(N)=O)cc1[N+](=O)[O-] | 54 | 6 | -4 | -2 | 1 | 56 | 16
CC1(c2ccc3ccccc3c2)NC(=O)N(CC(=O)N2CCN(Cc3ccccc3)CC2)C1=O (centres undefined) | 64 | / | 2 | / | 2 | 70* | 57
CN(C(=O)CSc1nnc(Cc2ccccc2F)n1N)C1CCCCC1 | -12 | -1 | 6 | 1 | / | / | /
O=C(Cc1ccc2c(c1)OCO2)N1CCC(n2nc(-c3ccccc3)oc2=O)CC1 | / | -4 | / | / | / | / | /
N#CCC[C@@H]1CC[C@]2(CCCN(C(=O)C3CCCCC3)C2)O1 | / | 5 | / | / | / | / | /
CCCCn1c(=N)n(CC(O)COc2cccc(C)c2)c2ccccc21 (centres undefined) | 49 | 0 | 10 | 1 | -2 | -9 | 30
CS(=O)(=O)OC12CCCN(C1)/C(=C/c1ccc(Cl)cc1)C2 (centres undefined) | / | -3 | / | / | / | / | /
COCCOC(=O)N(C)C[C@@H]1OCCCC[C@H](C)Oc2ccc(NC(=O)Nc3ccccc3)cc2C(=O)N([C@@H](C)CO)C[C@H]1C | / | -9 | / | / | / | / | /
CO[C@H]1C[C@H](O[C@H]2[C@H](C)[C@@H](OC3O[C@H](C)C[C@H](N(C)C)[C@H]3OC(C)=O)[C@@H](C)C[C@]3(CO3)C(=O)[C@H](C)[C@@H](OC(C)=O)[C@@H](C)[C@@H](C)OC(=O)[C@@H]2C)O[C@@H](C)[C@@H]1OC(C)=O (some centres undefined) | / | 0 | / | / | / | / | /
Cc1oc(-c2ccc(Cl)cc2)nc1CS(=O)CC(=O)NCc1ccco1 (centres undefined) | -4 | -4 | 15 | -2 | 3 | / | /
CC(C)CNC(=O)c1cc2nc3c(c(C(F)(F)F)n2n1)CCc1ccccc1-3 | 6 | 23 | -5 | 1 | 2 | / | /
CN1C(=O)CS(=O)c2ccc(C(=O)NCCC3=CCCCC3)cc21 (centres undefined) | 48 | -6 | 8 | 0 | 0 | 3 | 12
COc1ccc(OC)c(S(=O)(=O)Nc2ccc(Oc3ccccc3)cc2)c1 | 65 | -1 | 25 | -2 | 3 | 80* | 57
Cc1cc(Cl)ccc1C(O)c1ncc(-c2ccc(F)cc2)[nH]1 (centres undefined) | 59 | / | / | / | / | 6 | 32
C=C(C(=O)c1ccccc1)C(c1ccccc1)C(C)C(=O)c1ccccc1 (centres undefined) | 5 | -1 | 14 | -1 | 0 | / | /
NC1=C(Cl)C(=O)c2ccc(S(N)(=O)=O)cc2C1=O | 72* | -14 | / | -17 | / | 10 | 19
SMILES | NR2E3 ag-1 | NR1D1 modulator | VLA-4 inh | PG9 binder | NR2E3 ag-2 | NR2E3 ag conf | GAL4-VP16 luc
CC1CC(C)C(=NNC(N)=O)C(C(O)CC2CCC(=O)NC2=O)C1 (centres undefined) | 102* | -1 | / | 3 | / | 85* | 35
C=C(C(=O)c1ccccc1)C(C)C(=C)C(=O)c1ccccc1 | 69 | 3 | -70 | 0 | 3 | 79* | 27
CCn1c(/C=C/c2c[nH]c3ccccc23)nc2ccccc2c1=O | -105 | 1 | 2 | -1 | 1 | / | /
Cc1ccc(OCCN2CCC2(C)C(=O)NCc2ccc(C(F)(F)F)cc2)cc1 (centres undefined) | 53 | -5 | / | -2 | / | -2 | -3
CC(=O)Nc1ccc(C(CCCc2ccccc2)C2=CCCCC2)cc1 (centres undefined) | / | 0 | / | / | / | / | /
O=c1cc(C(F)(F)F)[nH]c2ccc(C(F)(F)F)cc12 | 93* | 3 | -2 | 0 | -2 | 101* | 91*
CCCCCCn1c(=O)c(-c2ccccc2)c(O)c2ccccc21 | 0 | -4 | 24 | 3 | -1 | / | /
CC1=CS/C(=C(/C#N)C(=O)NCc2ccco2)N1c1ccccc1 | -21 | -8 | 20 | 3 | 5 | / | /
COC(=O)c1sc(NC(=O)c2ccncc2)nc1C | -28 | -4 | -3 | -1 | 3 | / | /
CCn1c(=O)n2n(c1=O)[C@H]1C[N+](Cc3ccc4c(c3)OCO4)=C(N)NC1=C(C)C2 | / | 9 | / | / | / | / | /
CCCCc1oc2ccc(NS(C)(=O)=O)cc2c1C(=O)c1ccc(OCCCN(CCCC)CCCC)cc1 | / | -7 | / | / | / | / | /
Cc1cc(NC(=O)c2ccc(Cn3nc(C)c(Br)c3C)o2)no1 | 0 | -1 | 36 | 2 | 8 | / | /
CN(C)S(=O)(=O)c1cccc(C(=O)N/N=C\c2cccc(C#N)c2)c1 | / | -8 | / | / | / | / | /
COc1ccc(-n2c(Cc3cc(=O)[nH]c(=O)[nH]3)nnc2SCC(=O)N2CCCC2)cc1 | -4 | 4 | -6 | -1 | 2 | / | /
COc1ccccc1CC(=O)N1CCN(c2cccc(C(F)(F)F)c2)CC1 | 50 | -2 | -4 | -1 | 2 | 94* | 71*
CC(C)(C)C(=O)Nc1ccc(Sc2ccc([N+](=O)[O-])cc2)cc1 | 53 | -1 | 2 | 1 | -2 | 78* | 54
CN(C)S(=O)(=O)c1cccc(C(=O)N/N=C\c2ccccc2)c1 | / | -2 | / | / | / | / | /
Cc1ccccc1NC(=O)c1cc(S(=O)(=O)N2CCCCC2)ccc1N1CCOCC1 | 1 | -2 | / | -1 | / | / | /
CC[C@H](CO)Nc1nc(Nc2cccc(Cl)c2)c2ncn(C(C)C)c2n1 | 92* | 1 | -7 | 0 | 3 | 74* | 66
C/C(=N\NC(=S)NCCc1ccccc1)c1ccc(O)cc1O | 78* | 1 | -16 | -2 | 0 | -17 | 8
COc1ccc(CNCC#Cc2ccccc2)c(OC)c1 | / | 0 | / | / | / | / | /
Cc1ccc(NC(=O)NC2CC(=O)N(c3ccc4c(c3)OCCO4)C2)cc1 (centres undefined) | 12 | -2 | 11 | -1 | 2 | / | /
Cc1cc(Nc2ccccc2)nc(NCc2ccccc2)n1 | 88* | 2 | -2 | 0 | 1 | 96* | 81*
